# Results published in ChEMBL document CHEMBL6134787, “Fexinidazole optimization: enhancing anti-leishmanial profile, metabolic stability and hERG safety” (RSC Med Chem, 2024).
# Assays:
# [1] = Cytotoxicity against mouse peritoneal macrophage assessed as inhibition of cell growth incubated for 72 hrs by giemsa staining based analysis; format: toxicity; settings: peritoneal macrophages
# [2] = Metabolic stability in rat liver microsome assessed as drug metabolism measured up to 32 mins in absence of inhibitor by HPLC analysis relative to control; settings: liver microsomes, without inhibitor
# [3] = molecular target: T1, Voltage-gated inwardly rectifying potassium channel KCNH2 (Homo sapiens, UniProt Q12809); assay: Inhibition of human ERG stably overexpressed in HEK293 cells incubated for 30 mins by FLIPR assay; format: toxicity, cell-based; settings: for IC25: human, hek293, 0.5 h, time 30 min
# [4] = Metabolic stability in rat liver microsome assessed as parent compound remaining at 50 degreeC measured after 16 mins after heat treatment by HPLC analysis; settings: liver microsomes, heat-treated
# [5] = Cytotoxicity against mouse L929 cells assessed as inhibition of cell growth incubated for 72 hrs by MTS assay; format: toxicity, cell-based
# How it was run: (§1)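 Cells in DMEM + 10% heat-inactivated FBS with penicillin/streptomycin at 37 °C, 5% CO2. They were seeded at 1 × 10^4/well and incubated with a concentration series for 72 h at 37 °C. Viability was read by MTS/PMS assay at 490 nm and IC50 derived.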
# Leishmania amazonensis [6] = assay: Antileishmanial activity against wild type Leishmania amazonensis LV78 amastigotes infected in mouse peritoneal macrophage assessed as inhibition of parasite growth incubated for 72 hrs by giemsa staining based analysis; format: functional, organism-based
# How it was run: (§2)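 Mouse peritoneal macrophages (1 × 10^5/well on coverslips, DMEM + 10% heat-inactivated FBS, penicillin/streptomycin) adhered overnight at 37 °C, 5% CO2. They were infected overnight with late-log promastigotes at a 20:1 parasite:macrophage ratio. Cells were then treated with compound for 72 h at 37 °C and Giemsa-stained. Amastigotes per 100 macrophages were counted to derive IC50; mean ± SD of 3–4 independent experiments.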
# Leishmania donovani [7] = assay: Antileishmanial activity against miltefosine resistant Leishmania donovani HU3MILR40 promastigotes […] assessed as inhibition of parasite growth incubated for 72 hrs by automatic microtiter plate reader analysis; format: functional, organism-based
# How it was run: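 Promastigote (free parasite) assay: Schneider's Drosophila medium with 4 mM glutamine, 25 μg mL−1 gentamicin, 10% heat-inactivated FBS, pH 6.9, 27 °C. 1.5 × 10^5 promastigotes per well exposed to a concentration series for 72 h at 27 °C.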
# Leishmania braziliensis [8] = assay: Antileishmanial activity against wild type Leishmania braziliensis UA847 promastigotes […] assessed as inhibition of parasite growth incubated for 72 hrs by automatic microtiter plate reader analysis; format: functional, organism-based
# How it was run: (§3)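 Promastigotes were grown in Schneider's medium (4 mM glutamine, gentamicin, 10% heat-inactivated FBS, pH 6.9, 27 °C). Cells were seeded at 1.5 × 10^5/well and exposed to a concentration series for 72 h at 27 °C.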
# [9] = Hepatotoxicity against mouse TAMH cells assessed as cell viability at 7.8 to 125 uM incubated for 24 to 48 hrs by MTT assay; format: toxicity, cell-based; settings: dose lower 7.8 µM, time lower 24 hrs, dose upper 125 µM, time upper 48 hrs, read-out: Activity
# How it was run: (§4)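 TAMH mouse liver cells in FCS-free DMEM/F12 with 5% PANEXIN NTA, 10 mM nicotinamide and gentamicin. Seeded at 20 000/well and attached 24 h at 37 °C, 5% CO2. DMSO-diluted compounds were applied for 24 or 48 h. MTT was added for 4 h, formazan dissolved in DMSO and A570 read. Viability was background-corrected and expressed relative to DMSO controls; mean ± SD, ≥3 experiments.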
# Leishmania braziliensis [10] = assay: Antileishmanial activity against wild type Leishmania braziliensis UA847 amastigotes infected in mouse peritoneal macrophage assessed as inhibition of parasite growth incubated for 72 hrs by giemsa staining based analysis; format: functional, organism-based; how it was run: as §2
# [11] = Metabolic stability in rat liver S9 fraction assessed as compound remaining at 20 uM measured after 32 mins in presence of NADP and GSH by HPLC analysis; format: ADME, subcellular; settings: read-out: Stability
# How it was run: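 Rat liver S9 (final 4 mg/mL) in 50 mM phosphate pH 7.4 with NADPH-regenerating system (0.3 mM NADP+, 5.3 mM glucose-6-phosphate, G6PDH), 10 mM MgCl2 and 5 mM EDTA. Pre-warmed 10 min at 37 °C, then 20 μM compound and 5.5 μM GSH added. Samples taken at 0, 16 and 32 min were quenched in ice-cold acetonitrile. HPLC (254/280 nm) peak area was expressed relative to 0 min.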
# Leishmania major = assay: Antileishmanial activity against wild type Leishmania major FV1 promastigotes […] assessed as inhibition of parasite growth incubated for 72 hrs by automatic microtiter plate reader analysis; format: functional, organism-based; how it was run: as §3
# [12] = Metabolic stability in rat liver microsome assessed as compound remaining at 20 uM measured after 32 mins in presence of NADP and GSH by HPLC analysis; format: ADME; settings: liver microsomes, read-out: Stability
# How it was run: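 Rat liver microsomes (final 2 mg/mL) in 50 mM phosphate pH 7.4 with 0.3 mM NADP+, 5.3 mM glucose-6-phosphate, G6PDH, 10 mM MgCl2 and 5 mM EDTA. 20 μM compound added at 37 °C. Aliquots at 0, 16 and 32 min were quenched in ice-cold acetonitrile and centrifuged. HPLC peak area at 254/280 nm was expressed relative to 0 min.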
# RAW264.7 = assay: Cytotoxicity against mouse RAW264.7 cells assessed as inhibition of cell growth incubated for 72 hrs by MTS assay; format: functional, cell-based; settings: RAW264.7, 72 h; how it was run: as §1
# Leishmania donovani [13] = assay: Antileishmanial activity against wild type Leishmania donovani HU3 amastigotes infected in mouse peritoneal macrophage assessed as inhibition of parasite growth incubated for 72 hrs by giemsa staining based analysis; format: functional, organism-based
# How it was run: (§5)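 Mouse peritoneal macrophages in DMEM + 10% heat-inactivated FBS, penicillin/streptomycin; 1 × 10^5 cells per well on coverslips, adhered overnight at 37 °C, 5% CO2, non-adherent cells washed off. Infected overnight with late-log promastigotes at parasite:macrophage 40:1. Compound exposure 72 h at 37 °C; Giemsa stain, amastigotes per 100 macrophages counted, IC50 derived; means ± SD of 3–4 independent experiments.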
# Leishmania amazonensis [14] = assay: Antileishmanial activity against wild type Leishmania amazonensis LV78 promastigotes […] assessed as inhibition of parasite growth incubated for 72 hrs by automatic microtiter plate reader analysis; format: functional, organism-based; how it was run: as §3
# Leishmania donovani [15] = assay: Antileishmanial activity against wild type Leishmania donovani HU3 promastigotes […] assessed as inhibition of parasite growth incubated for 72 hrs by automatic microtiter plate reader analysis; format: functional, organism-based
# Leishmania donovani [16] = assay: Antileishmanial activity against miltefosine resistant Leishmania donovani HU3MILR40 amastigotes infected in mouse peritoneal macrophage assessed as inhibition of parasite growth incubated for 72 hrs by giemsa staining based analysis; format: functional, organism-based; how it was run: as §5
# hERG (KCNH2) [17] = molecular target: T2, hERG (KCNH2) (Homo sapiens, UniProt Q12809); assay: Inhibition of human ERG stably overexpressed in HEK293 cells assessed as remaining activity at 6 uM incubated for 30 mins by FLIPR assay; format: toxicity, cell-based; settings: HEK293 cells stably overexpressing hERG, read-out: Activity
# How it was run: (§6)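 HEK-293 cells stably expressing hERG, seeded at 60 000/well and grown 24 h. Compounds were added in DMSO (final 0.5%) and incubated 30 min in the dark. After 20 s baseline, Tl+ stimulus (3 mM) was added and fluorescence (ex 485/em 535 nm) recorded for 2.5 min.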
# hERG (KCNH2) [18] = molecular target: T2, hERG (KCNH2); assay: Inhibition of human ERG stably overexpressed in HEK293 cells assessed as remaining activity at 25 uM incubated for 30 mins by FLIPR assay; format: toxicity, cell-based; settings: HEK293 cells stably overexpressing hERG, read-out: Activity; how it was run: as §6
# [19] = Metabolic stability in rat liver microsome assessed as parent compound remaining at 50 degreeC measured after 32 mins after heat treatment by HPLC; settings: liver microsomes, heat-treated
# [20] = Hepatotoxicity against human HepG2 cells assessed as cell viability at 62.5 uM incubated for 48 hrs by MTT assay; format: toxicity, cell-based; settings: read-out: Activity
# How it was run: (§7)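 HEP-G2 cells in RPMI 1640 + 10% heat-inactivated FBS, penicillin/streptomycin. Seeded at 15 000/well and attached 24 h at 37 °C, 5% CO2. Compounds were serially diluted in DMSO, with 24 or 48 h exposure. MTT (2.5 mg/mL solution) was added for 4 h, formazan dissolved in DMSO and A570 read. Viability was background-corrected against DMSO-treated cell controls; mean ± SD, ≥3 experiments.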
# [21] = Hepatotoxicity against mouse TAMH cells assessed as cell viability at 62.5 uM incubated for 48 hrs by MTT assay; format: toxicity, cell-based; settings: read-out: Activity; how it was run: as §4
# hERG (KCNH2) [22] = molecular target: T2, hERG (KCNH2); assay: (§8) Inhibition of human ERG stably overexpressed in HEK293 cells at 100 uM incubated for 30 mins by FLIPR assay; format: toxicity, cell-based; settings: HEK293 cells stably overexpressing hERG; how it was run: as §6
# [23] = Hepatotoxicity against mouse TAMH cells assessed as cell viability at 125 uM incubated for 48 hrs by MTT assay; format: toxicity, cell-based; how it was run: as §4
# [24] = molecular target: T1, Voltage-gated inwardly rectifying potassium channel KCNH2; assay: as §8; format: toxicity, cell-based; settings: hek293, 0.5 h, 100 µM; how it was run: as §6
# [25] = Hepatotoxicity against human HepG2 cells assessed as cell viability at 125 uM incubated for 48 hrs by MTT assay; format: toxicity, cell-based; settings: hepg2, 48 h, 125 µM; how it was run: as §7
# T1 sequence (Q12809 whole entry): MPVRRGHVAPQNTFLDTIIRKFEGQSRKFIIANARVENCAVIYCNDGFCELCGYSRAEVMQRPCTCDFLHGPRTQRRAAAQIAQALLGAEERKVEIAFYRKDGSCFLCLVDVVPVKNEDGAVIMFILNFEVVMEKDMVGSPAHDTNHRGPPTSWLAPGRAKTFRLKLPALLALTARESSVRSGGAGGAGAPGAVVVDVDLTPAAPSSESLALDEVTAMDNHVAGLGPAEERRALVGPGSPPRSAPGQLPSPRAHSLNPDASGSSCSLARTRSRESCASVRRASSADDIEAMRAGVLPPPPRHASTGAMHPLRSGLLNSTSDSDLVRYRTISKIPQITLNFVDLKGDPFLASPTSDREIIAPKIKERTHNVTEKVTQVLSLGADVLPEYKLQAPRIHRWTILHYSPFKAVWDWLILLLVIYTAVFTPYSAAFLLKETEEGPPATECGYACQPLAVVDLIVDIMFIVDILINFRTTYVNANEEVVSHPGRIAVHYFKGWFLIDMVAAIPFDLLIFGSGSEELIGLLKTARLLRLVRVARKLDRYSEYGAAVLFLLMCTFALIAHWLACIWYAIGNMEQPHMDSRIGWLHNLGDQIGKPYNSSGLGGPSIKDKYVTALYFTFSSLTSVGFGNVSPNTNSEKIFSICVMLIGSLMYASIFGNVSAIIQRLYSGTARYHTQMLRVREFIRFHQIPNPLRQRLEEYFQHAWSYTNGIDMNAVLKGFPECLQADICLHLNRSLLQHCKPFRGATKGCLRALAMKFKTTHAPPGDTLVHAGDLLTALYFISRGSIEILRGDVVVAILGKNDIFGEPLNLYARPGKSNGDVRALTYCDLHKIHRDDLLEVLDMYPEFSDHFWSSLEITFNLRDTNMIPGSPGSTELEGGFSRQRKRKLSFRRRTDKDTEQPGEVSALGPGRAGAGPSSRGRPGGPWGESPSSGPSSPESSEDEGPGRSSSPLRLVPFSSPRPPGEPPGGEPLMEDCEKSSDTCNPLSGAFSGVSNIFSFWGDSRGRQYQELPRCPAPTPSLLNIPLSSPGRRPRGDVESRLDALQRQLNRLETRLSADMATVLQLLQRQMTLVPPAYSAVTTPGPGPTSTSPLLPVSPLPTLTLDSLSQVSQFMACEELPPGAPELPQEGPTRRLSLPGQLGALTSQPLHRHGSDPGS
# T2 sequence (Q12809 whole entry): as above
SMILES,IC50 at 72 h [1],metabolised at 32 min [2],IC25 [3],IC50 at 72 h [5],IC50 (Leishmania amazonensis [6]),IC50 (Leishmania donovani [7]),IC50 (Leishmania braziliensis [8]),viability at up to 125 µM [9],IC50 (Leishmania braziliensis [10]),"remaining at 32 min, 20 µM [11]",IC50 (Leishmania major),"remaining at 32 min, 20 µM [12]",IC50 (RAW264.7),IC50 (Leishmania donovani [13]),IC50 (Leishmania amazonensis [14]),IC50 (Leishmania donovani [15]),IC50 (Leishmania donovani [16]),further results
CCc1ccc(OCc2ncc([N+](=O)[O-])n2C)cc1,> 100 µM,100%,14.9 µM,71.8 µM,> 10 µM,5.3 µM,3.9 µM,> 50%,> 10 µM,96.4%,1.4 µM,0%,> 68.5 µM,> 10 µM,4.5 µM,5 µM,> 10 µM,remaining at 16 min [4]: 16%
CSc1ccc(OCc2ncc([N+](=O)[O-])n2C)cc1 [FEXINIDAZOLE],> 82 µM,100%,8.6 µM,> 100 µM,> 10 µM,5.5 µM,3.9 µM,–,> 10 µM,73.4%,1.9 µM,0%,> 100 µM,> 10 µM,7 µM,3.3 µM,> 10 µM,"activity at 0.5 h, 6 µM (hERG (KCNH2) [17]): 78%; IC50 [3]: ~10.7 µM; activity at 0.5 h, 25 µM (hERG (KCNH2) [18]): 34%; remaining at 32 min [19]: 11%; viability at 48 h, 62.5 µM [20]: 95%; viability at 48 h, 62.5 µM [21]: 90%"
CSc1ccc(CCc2ncc([N+](=O)[O-])n2CCO)cc1,–,–,6 µM,> 100 µM,–,> 20 µM,> 20 µM,> 50%,–,76.8%,> 20 µM,20.5%,> 100 µM,–,> 20 µM,> 20 µM,–,"inhibition at 0.5 h, 100 µM (hERG (KCNH2) [22]): 100%"
Cn1c([N+](=O)[O-])cnc1COc1ccc([S+](C)[O-])cc1 (stereo unspecified) [FEXINIDAZOLE SULFOXIDE],–,–,> 100 µM,> 100 µM,–,4.3 µM,4.3 µM,> 50%,–,100%,1.4 µM,100%,> 100 µM,–,7.8 µM,3.4 µM,–,Activity [23]: Non-toxic; inhibition (INH) [24]: Not_active; Activity [25]: Non-toxic
